Screening results deposited in PubChem by The Scripps Research Institute Molecular Screening Center.
TLR9-MyD88 inh: TLR9-MyD88 interaction inhibition | Q9NR96+Q99836 | CHO BLA complementation TLR9-MyD88, CCF4 FRET ratio | AID 504734 | inhibition, % at 4.98 µM | hit rate 0.21% among 340,000;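 active = inhibition above the mean over all tested compounds plus 3 SD, cut at about 21% in these data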;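 note: 0% = DMSO only wells and 100% = clavulanate BLA inhibitor control wells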
NOD2-RIPK2 inh: inhibitors of human NOD2-RIPK2 interaction; hit rate 0.38% among 360,000; CHO BLA complementation NOD2-RIPK2, CCF4 ratio; inhibition, % at 4.98 µM; O43353; in the data active = inhibition above about 21%;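 note: 0% = vehicle only and 100% = reference blocker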
MC4R antagonist: antagonists of human melanocortin 4 receptor (MC4R). hit rate 0.48% among 360,000. AID 540295. inhibition, % at 6.5 µM. P32245. MC4R-expressing cells, MTII-stimulated cAMP, LANCE TR-FRET;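 active = inhibition above its plate's cutoff, the mean of tested wells on that plate plus 3 SD, cut at about 29% in these data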;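 note: 0% = Melanotan II alone and 100% = Melanotan II plus saturating MCL0020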
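Assay system: U2OS cells stably expressing human melanocortin 4 receptor (MC4R) / Dosing: 6.5 µM / Timing: compound 30 min, challenge 1 h, detection 1 h / Measured by: Eu-cAMP/anti-cAMP TR-FRET, emission 671 nm / Replicates: singlicate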
TLR4 MyD88 comp: blocks binding of human TLR4 to MyD88; O00206+Q99836; HeLa CL3-4 TLR4/MyD88 BLA complementation, FRET ratio; inhibition, % at 8.4 µM; hit rate 0.18% among 200,000; in the data active = inhibition above about 25%;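 note: 0% = vehicle and 100% = reference inhibitor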
MC4R barr agon: agonists of human melanocortin 4 receptor (MC4R) beta-arrestin. activation, % at 8.9 µM. U2OS MC4R beta-arrestin complementation, luminescence; percent of melanotan II response, DMSO zero. AID 540308. hit rate 0.98% among 360,000;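 active = activation above a per-plate cutoff, the mean activation of sample wells on that plate plus 3 SD, cut at about 8% in these data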
TLR4 MyD88 cnf: TLR4-MyD88 interaction inhibition confirmed; AID 941; shares compounds with TLR4 MyD88 comp; inhibition, % at 8.4 µM; HeLa CL3-4 BLA complementation, CCF4 FRET ratio; hit rate 50% among 350;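 active = mean inhibition across three repeat runs above about 25% carried over from the earlier screen, limit read from the data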;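 note: plate controls were DMSO only for no effect and clavulanic acid blocking BLA at full dose for full effect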
BLA inhibitor ct: counter-screen for TLR4-MyD88 inhibitors: beta-lactamase reporter inhibitors; shares compounds with TLR4 MyD88 comp; HeLa BLA reporter, CCF4 FRET ratio; inhibition, % at 8.4 µM; hit rate 63% among 350; AID 1237;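 active = mean inhibition over three repeats above about 26% taken from the earlier screen, limit read from the data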;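 note: HeLa cells stably expressing beta-lactamase reporter as counterscreen for TLR4-MyD88 inhibitors; 0% = DMSO and 100% = clavulanic acid full inhibition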
TLR9-MyD88 cf: TLR9-MyD88 interaction inhibition, confirmation. shares compounds with TLR9-MyD88 inh. CHO TLR9/MyD88 BLA complementation, CCF4 FRET ratio. inhibition, % at 4.98 µM. hit rate 51% among 680;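 active = mean inhibition across three repeats above about 21% taken from the earlier screen, limit read from the data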;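 note: blue over green emission ratio reports constitutive TLR9 MyD88 association via BLA complementation; 0% = DMSO vehicle wells and 100% = clavulanate BLA inhibitor wells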
BLA counter: beta-lactamase reporter inhibition, counter-screen artifact; shares compounds with TLR9-MyD88 inh; CHO-BLA cells, CCF4 FRET ratio, BLA reporter; inhibition, % at 4.98 µM; hit rate 7% among 680;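 active = mean inhibition above a 50% cutoff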;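 note: counterscreen of TLR9-MyD88 hits on CMV-driven BLA in CHO-K1 cells; 0% = DMSO alone and 100% = clavulanate blocking BLA; higher means less blue over green ratio so more BLA blockade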
TLR9 CHO cytotox: CHO cell toxicity counter-screen for TLR9-MyD88 inhibitors | shares compounds with TLR9-MyD88 inh | AID 588336 | TLR9-MyD88 CHO cells cytotoxicity, luminescence | inhibition, % at 4.98 µM | hit rate 39% among 680; in the data active = inhibition above about 11%
* = called active by the depositor; . = not tested or not shown. An excerpt weighted towards active compounds, which were near 1.8% of everything screened.

SMILES	TLR9-MyD88 inh	NOD2-RIPK2 inh	MC4R antagonist	TLR4 MyD88 comp	MC4R barr agon	TLR4 MyD88 cnf	BLA inhibitor ct	TLR9-MyD88 cf	BLA counter	TLR9 CHO cytotox
Cc1cc(C)n(-c2ccc(C(=O)Nc3ccc(C)c(S(=O)(=O)N4CCOCC4)c3)cc2)n1	4	8	14	.	-1	.	.	.	.	.
CC(Oc1cc2oc(=O)cc(-c3ccccc3)c2cc1Cl)C(=O)NCC1CCC(C(=O)O)CC1 (centres undefined)	5	-9	12	.	-1	.	.	.	.	.
O=C1c2cccc3c([N+](=O)[O-])ccc(c23)C(=O)N1c1ccc(Cl)cn1	73*	85*	-19	86*	1	87*	111*	68*	86*	94*
C(=N\n1c2ccccc2c2ccccc21)/c1ccccc1	-2	-2	4	0	0	.	.	.	.	.
CC(=O)Oc1ccccc1Cn1c(C)c(C(=O)NCc2cccc(Cl)c2)sc1=O	.	-2	15	.	0	.	.	.	.	.
Cn1cccc1/C=C1\CCC/C(=C\c2cccn2C)C1=O	23*	-5	3	35*	-3	20	45*	26*	23	-3
O=C(C1=NN(c2ccccc2)C2C(=O)N(c3cccc(Cl)c3)C(=O)C12)c1ccccc1 (centres undefined)	28*	35*	0	46*	-1	27*	45*	25*	28	3
COCCn1c(-c2ccc(OC)cc2)nc2ccccc21	4	-1	12	-6	-3	.	.	.	.	.
O=C1c2cccc3c2N(CCC3)C(=O)C1(F)c1ccccc1 (centres undefined)	.	-5	17	.	0	.	.	.	.	.
COc1cccc(/C=C2\C(=O)N(c3cccc(C)c3)C(=O)c3ccccc32)c1	24*	-12	14	29*	-2	41*	38*	46*	47	4
CCc1cc2c(=O)c(-c3nc4ccccc4n3C)c(COCC(=O)O)oc2cc1OC(=O)C(C)(C)C	49*	1	-1	43*	0	-6	13	2	0	3
CCOC(=O)N1CCN(C(=O)CSCc2ccc(Br)cc2)CC1	0	-16	24	-10	-1	.	.	.	.	.
N#Cc1sc2nc(-c3ccccc3)cc(-c3ccco3)c2c1N	22*	13	19	40*	1	26*	53*	28*	25	-1
COc1ccccc1NS(=O)(=O)c1cc([N+](=O)[O-])ccc1N/N=C/c1c[nH]c2ccccc12	49*	4	19	39*	0	27*	56*	45*	44	3
CCCSc1nnc(NC(=O)c2sc3nc(-c4cccs4)ccc3c2N)s1	21*	-3	18	30*	0	7	31*	23*	22	0
CCCN(CCC)CCCNC(=O)c1cc2c(=O)[nH]c3ccccc3c2s1	-2	-2	-1	.	-1	.	.	.	.	.
Cc1ccc(C(c2nnnn2C2CCCC2)N2c3ccccc3CC2C)cc1 (centres undefined)	-4	0	7	5	-2	.	.	.	.	.
COc1ccc(N(CC(=O)N/N=C/c2ccc(-c3ccc([N+](=O)[O-])cc3)o2)S(=O)(=O)c2ccc(C)cc2)cc1Cl	64*	17	0	71*	-1	65*	95*	59*	61*	5
FC(F)(F)c1cc(-c2ccccc2)nc(N2CCCCCC2)n1	-21	-7	14	-9	0	.	.	.	.	.
CS(=O)(=O)c1nc(-c2ccccc2)cc(C(F)(F)F)n1	36*	60*	16	31*	-3	20	-17	35*	16	96*
